Test results reported in ChEMBL document CHEMBL3407350, “Synthesis and anti-hepatitis B virus activity of C4 amide-substituted isosteviol derivatives” (Bioorg Med Chem, 2015).
≈ marks a conversion by molar mass, not a printed value. Calls of active or inactive are those of the source. No cut-off for these calls is given here.

Tests used:
[1] = Cytotoxicity against human HepG2(2.2.15) cells; type: cell-based; details: read-out: TC50 (the source's name)
Method in brief: (§1)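 Cytotoxicity by MTS: HepG2 2.2.15 cells seeded at 4×10^4 cells/ml for 24 h, exposed to serial dilutions 2.5–160 µg/ml for 3 days; four replicates, viability expressed relative to untreated control; TC50 as 50% cytotoxic concentration.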

Hepatitis B virus [2] = assay: Antiviral activity against HBV infected in human HepG2(2.2.15) cells assessed as inhibition of surface antigen secretion by EIA; type: functional, organism-based
Method in brief: (§2)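 HepG2 2.2.15 cells (HepG2 stably carrying a head-to-tail HBV DNA dimer; MEM, 10% FBS, 37 °C, 5% CO2) treated with compound for 3 days; conditioned medium assayed for secreted HBsAg and HBeAg by enzyme immunoassay; mean and SD, n = 3; IC50 taken as 50% inhibitory concentration.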

[3] = Selectivity index, ratio of TC50 for human HepG2(2.2.15) cells to IC50 for HBV infected in human HepG2(2.2.15) cells assessed as inhibition of surface antigen secretion
Method in brief: (§3)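 Selectivity index computed as TC50 (MTS, HepG2 2.2.15, 3 days) divided by IC50 for HBsAg, HBeAg or virion DNA inhibition in the same cell line.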

Hepatitis B virus [4] = assay: Antiviral activity against HBV infected in human HepG2(2.2.15) cells assessed as inhibition of e antigen secretion by EIA; type: functional, organism-based; method in brief: as §2
Hepatitis B virus [5] = assay: Antiviral activity against HBV infected in human HepG2(2.2.15) cells assessed as inhibition of viral DNA replication; type: functional, organism-based
Method in brief: (§4)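 Secreted virion DNA from HepG2 2.2.15 cells after 3 days of compound treatment; HBV DNA isolated from conditioned medium and quantified by SYBR Green real-time PCR (45 cycles, 95 °C 15 s / 58 °C 1 min); mean and SD, n = 3; IC50 as 50% inhibitory concentration.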

[6] = Selectivity index, ratio of TC50 for human HepG2(2.2.15) cells to IC50 for HBV infected in human HepG2(2.2.15) cells assessed as inhibition of e antigen secretion; method in brief: as §3
[7] = Selectivity index, ratio of TC50 for human HepG2(2.2.15) cells to IC50 for HBV infected in human HepG2(2.2.15) cells assessed as inhibition of viral DNA replication; method in brief: as §3
Hepatitis B virus [8] = assay: Antiviral activity against HBV transfected in human HuH7 cells assessed as reduction in viral DNA replication after 2 days by Southern blot analysis; type: functional, organism-based; details: Huh-7
Method in brief: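 Intracellular encapsidated HBV DNA from core particles of pHBV1.2-transfected Huh7 cells treated 2 days; 1.0% agarose, Southern blot with DIG-labeled full-length HBV probe; lamivudine-treated cells as comparison.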

Hepatitis B virus [9] = assay: Antiviral activity against HBV infected in human HepG2(2.2.15) cells assessed as inhibition of surface antigen secretion after 3 days by EIA; type: functional, organism-based; method in brief: as §2
Hepatitis B virus [10] = assay: Inhibition of AP-2 promoter activity in HBV infected in human HuH7 cells transfected with pAP2-Luc at 10 ug/ml after 24 hrs by luciferase reporter gene assay; type: functional, organism-based; details: Huh-7
Method in brief: (§5)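 Huh7 in 24-well plates transfected with pAP1-, pAP2-, pNF-κB- or pISRE-Luc plus pRL-SV40 for 24 h, then treated ± 10 µg/ml; dual-luciferase read-out normalized to Renilla; mean and SD, n = 3.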

[11] = Cytotoxicity against human HepG2(2.2.15) cells at >20 ug/ml after 3 days by MTS assay; type: cell-based; details: hepg2 2.2.15, 72 h; method in brief: as §1
Hepatitis B virus [12] = assay: Reduction of preS promoter activity in HBV infected in human HuH7 cells transfected with pPreS-Luc at 10 ug/ml after 24 hrs by luciferase reporter gene assay; type: functional, organism-based; details: Huh-7
Method in brief: (§6)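 Huh7 seeded in 24-well plates 24 h, cotransfected with viral promoter-luciferase construct (Core, S, preS or X; 1 µg/well) plus pHBV1.2 and pRL-SV40 (0.02 µg/well) in serum-free DMEM 24 h; then 2% FBS medium ± 10 µg/ml; firefly normalized to Renilla; n = 3.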

Hepatitis B virus [13] = assay: Inhibition of NF-kappaB promoter activity in HBV infected in human HuH7 cells transfected with pNF-kappaB-Luc at 10 ug/ml after 24 hrs by luciferase reporter gene assay; type: functional, organism-based; details: Huh-7; method in brief: as §5
Hepatitis B virus [14] = assay: Antiviral activity against HBV infected in human HepG2(2.2.15) cells assessed as inhibition of viral DNA replication by RT-PCR analysis; type: functional, organism-based; method in brief: as §4
Huh-7 [15] = assay: Antiviral activity against HBV infected in human HuH7 cells transfected with pHBV1.2/p65 expression plasmid at 10 ug/ml after 2 days by RT-PCR analysis; type: functional, cell-based
Method in brief: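 Huh7 cells cotransfected with pHBV1.2 plus 0.5 or 2.5 µg pCMV-p65 (or empty vector) for 2 days, then exposed to 10 µg/ml for 2 more days; secreted viral particle DNA quantified by real-time PCR; n = 3.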

Hepatitis B virus [16] = assay: Antiviral activity against HBV infected in human HepG2(2.2.15) cells assessed as inhibition of e antigen secretion after 3 days by EIA; type: functional, organism-based; method in brief: as §2
[17] = Upregulation of cytoplasmic IkappaBalpha level in human HuH7 cells transfected with pHBV1.2 at 1 to 10 ug/ml after 2 days by Western blotting analysis; type: functional, cell-based; details: Huh-7
Method in brief: (§7)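 Huh7 transfected with pHBV1.2 for 2 days, treated 1, 5, 10 µg/ml for 2 further days; nuclear and cytoplasmic fractions by NE-PER; 25 µg protein immunoblotted for p65, p50, phospho-p65 (nuclear, PCNA control) and IκBα (cytoplasmic); three experiments.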

Hepatitis B virus [18] = assay: Antiviral activity against HBV transfected in human HuH7 cells assessed as reduction in major S/preS RNA level at 1 to 10 ug/ml after 2 days by Northern blot analysis; type: functional, organism-based; details: Huh-7
Method in brief: (§8)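 pHBV1.2-transfected Huh7 (cotransfected pCMV-β for efficiency) treated 1, 5, 10 µg/ml for 2 days; 5 µg total RNA on 1.0% agarose, Northern blot with whole HBV genome probe; GAPDH RNA loading control, β-gal for transfection efficiency.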

Hepatitis B virus [19] = assay: Antiviral activity against HBV transfected in human HuH7 cells assessed as reduction in SHBsAg protein expression at 1 to 10 ug/ml after 2 days by immunoblot analysis relative to vehicle-treated control; type: functional, organism-based; details: Huh-7
Method in brief: (§9)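 Huh7 transfected with pHBV1.2 (Lipofectamine 2000, 2 days), then treated 1, 5, 10 µg/ml for 2 days; whole-cell RIPA lysates, 25 µg protein per lane SDS-PAGE, PVDF immunoblot for LHBsAg, SHBsAg, HBcAg with ECL detection; α-tubulin loading control; compared with vehicle.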

Hepatitis B virus [20] = assay: Inhibition of Core promoter activity in HBV infected in human HuH7 cells transfected with pCore-Luc at 10 ug/ml after 24 hrs by luciferase reporter gene assay; type: functional, organism-based; details: Huh-7; method in brief: as §6
Hepatitis B virus [21] = assay: Reduction of S promoter activity in HBV infected in human HuH7 cells transfected with pS-Luc at 10 ug/ml after 24 hrs by luciferase reporter gene assay; type: functional, organism-based; details: Huh-7; method in brief: as §6
Hepatitis B virus [22] = assay: Antiviral activity against HBV transfected in human HuH7 cells assessed as reduction in precore/pregenomic RNA level at 1 to 10 ug/ml after 2 days by Northern blot analysis; type: functional, organism-based; details: Huh-7; method in brief: as §8
[23] = Cytotoxicity against HBV-transfected human HuH7 cells up to 160 ug/ml after 3 days by MTS assay; type: cell-based; details: huh-7, 72 h
Method in brief: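 Huh7 cells (DMEM, 10% FBS) transfected with HBV plasmid, seeded at 4×10^4 cells/ml for 24 h, treated with 2.5–160 µg/ml serial dilutions for 3 days; viability by MTS read-out, four replicates, relative to untreated control.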

Hepatitis B virus [24] = assay: Antiviral activity against HBV transfected in human HuH7 cells assessed as reduction in HBcAg protein expression at 1 to 10 ug/ml after 2 days by immunoblot analysis relative to vehicle-treated control; type: functional, organism-based; details: Huh-7; method in brief: as §9
Hepatitis B virus [25] = assay: Antiviral activity against HBV transfected in human HuH7 cells assessed as reduction in LHBsAg protein expression at 1 to 10 ug/ml after 2 days by immunoblot analysis relative to vehicle-treated control; type: functional, organism-based; details: Huh-7; method in brief: as §9
Hepatitis B virus [26] = assay: Inhibition of ISRE promoter activity in HBV infected in human HuH7 cells transfected with pISRE-Luc at 10 ug/ml after 24 hrs by luciferase reporter gene assay; type: functional, organism-based; details: Huh-7; method in brief: as §5
Hepatitis B virus [27] = assay: Upregulation of AP-1 promoter activity in HBV infected in human HuH7 cells transfected with pAP1-Luc at 10 ug/ml after 24 hrs by luciferase reporter gene assay; type: functional, organism-based; details: Huh-7; method in brief: as §5
Huh-7 [28] = assay: Reduction of phosphorylated p65 NF-kappaB level in human HuH7 cells transfected with pHBV1.2 at 1 to 10 ug/ml after 2 days by Western blotting analysis; type: functional, cell-based; method in brief: as §7
Huh-7 [29] = assay: Reduction in NF-kappaB binding to consensus DNA-binding sequence in human HuH7 cells transfected with pHBV1.2 by ESMA analysis; type: functional, cell-based
Huh-7 [30] = assay: Inhibition of nuclear p65/p50 NF-kappaB protein expression in human HuH7 cells transfected with pHBV1.2 at 1 to 10 ug/ml after 2 days by Western blotting analysis; type: functional, cell-based; method in brief: as §7

## C[C@@]12CC[C@@H]3[C@@](CC[C@H]4[C@@]3(C)CCC[C@@]4(C)NC(=O)c3ccc(Cl)cc3)(CC1=O)C2
[1]
  CC50: 21.6 µg/mL (≈ 50.6 µM)
Hepatitis B virus [2]
  IC50: 20.8 µg/mL (≈ 48.7 µM)
[3]
  Selectivity Index: 1.04

## COc1ccc(C(=O)N[C@]2(C)CCC[C@@]3(C)[C@@H]4CC[C@@]5(C)C[C@]4(CC[C@@H]32)CC5=O)cc1
[1]
  CC50: 22.4 µg/mL (≈ 53 µM)
Hepatitis B virus [2]
  IC50: 18.8 µg/mL (≈ 44.3 µM)
[3]
  Selectivity Index: 1.2

## C[C@@]12CC[C@@H]3[C@@](CC[C@H]4[C@@]3(C)CCC[C@@]4(C)NC(=O)c3ccc(F)cc3)(CC1=O)C2
[1]
  CC50: 19.7 µg/mL (≈ 48 µM)
Hepatitis B virus [4]
  IC50: 12.8 µg/mL (≈ 31.1 µM)
Hepatitis B virus [5]
  IC50: 7.44 µg/mL (≈ 18.1 µM)
Hepatitis B virus [2]
  IC50: 4.17 µg/mL (≈ 10.1 µM)
[6]
  Selectivity Index: 1.54
[7]
  Selectivity Index: 2.65
[3]
  Selectivity Index: 4.73

## C[C@@]12CC[C@@H]3[C@@](CC[C@H]4[C@@]3(C)CCC[C@@]4(C)NC(=O)c3ccccc3)(CC1=O)C2
[1]
  CC50: 48.5 µg/mL (≈ 123 µM)
Hepatitis B virus [2]
  IC50: 35.6 µg/mL (≈ 90.6 µM)
[3]
  Selectivity Index: 1.36

## CCCC(=O)N[C@]1(C)CCC[C@@]2(C)[C@@H]3CC[C@@]4(C)C[C@]3(CC[C@@H]21)CC4=O
[1]
  CC50: 65.7 µg/mL (≈ 183 µM)
Hepatitis B virus [8]
  Activity: Dose-dependent effect
Hepatitis B virus [4]
  IC50: 11.2 µg/mL (≈ 31 µM)
Hepatitis B virus [9]
  inhibition: Dose-dependent effect
Hepatitis B virus [10]
  inhibition: inactive
[11]
  Activity: Toxic
Hepatitis B virus [12]
  Activity: Active
Hepatitis B virus [5]
  IC50: 5.76 µg/mL (≈ 16 µM)
Hepatitis B virus [13]
  inhibition: Active
Hepatitis B virus [14]
  inhibition: Dose-dependent effect
Huh-7 [15]
  Activity: inactive
Hepatitis B virus [16]
  inhibition: Dose-dependent effect
[17]
  Activity: Active
Hepatitis B virus [18]
  Activity: Active
Hepatitis B virus [19]
  Activity: Active
Hepatitis B virus [20]
  inhibition: inactive
Hepatitis B virus [2]
  IC50: 10.4 µg/mL (≈ 28.8 µM)
Hepatitis B virus [21]
  Activity: Active
Hepatitis B virus [22]
  Activity: Active
[23]
  Activity: Non-toxic
Hepatitis B virus [24]
  Activity: Active
Hepatitis B virus [25]
  Activity: Active
[6]
  Selectivity Index: 5.89
[7]
  Selectivity Index: 11.41
Hepatitis B virus [26]
  inhibition: inactive
Hepatitis B virus [27]
  Activity: Active
Huh-7 [28]
  Activity: Active
Huh-7 [29]
  Activity: Dose-dependent effect
[3]
  Selectivity Index: 6.34
Huh-7 [30]
  inhibition: Active

## CCC(=O)N[C@]1(C)CCC[C@@]2(C)[C@@H]3CC[C@@]4(C)C[C@]3(CC[C@@H]21)CC4=O
[1]
  CC50: 87.5 µg/mL (≈ 253 µM)
Hepatitis B virus [2]
  IC50: 32.5 µg/mL (≈ 93.9 µM)
[3]
  Selectivity Index: 2.7
